Among the data in ChEMBL document CHEMBL1126011 (J Med Chem, 1992) are IC50 values, retold here.

Each structure is given as a SMILES string.

One may read the IC50 as the concentration at which inhibition is half-maximal. A low value points to greater potency.

The target in the assay is Sodium-dependent dopamine transporter (Rattus norvegicus, UniProt P23977). Description: Inhibition of [3H]3-beta-(p-fluorophenyl)tropane-2beta-carboxylic acid methyl ester binding to Dopamine transporter in rat striatal membranes. The class given is cell membranes, Membrane. In a few lines: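 Male Sprague-Dawley rat (250-350 g) striata, frozen at -70 °C, homogenized in 10 mM phosphate buffer pH 7.4 with 0.32 M sucrose; 40000g pellet washed, resuspended at 1.0 mg/mL tissue. 0.5 nM [3H]-23 incubated 2 h on ice; filtration onto polyethylenimine-soaked GF/B filters, scintillation counting. IC50 from 10-12-point competition curves, 3-4 assays.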
Sodium-dependent dopamine transporter, sequence (P23977 whole entry): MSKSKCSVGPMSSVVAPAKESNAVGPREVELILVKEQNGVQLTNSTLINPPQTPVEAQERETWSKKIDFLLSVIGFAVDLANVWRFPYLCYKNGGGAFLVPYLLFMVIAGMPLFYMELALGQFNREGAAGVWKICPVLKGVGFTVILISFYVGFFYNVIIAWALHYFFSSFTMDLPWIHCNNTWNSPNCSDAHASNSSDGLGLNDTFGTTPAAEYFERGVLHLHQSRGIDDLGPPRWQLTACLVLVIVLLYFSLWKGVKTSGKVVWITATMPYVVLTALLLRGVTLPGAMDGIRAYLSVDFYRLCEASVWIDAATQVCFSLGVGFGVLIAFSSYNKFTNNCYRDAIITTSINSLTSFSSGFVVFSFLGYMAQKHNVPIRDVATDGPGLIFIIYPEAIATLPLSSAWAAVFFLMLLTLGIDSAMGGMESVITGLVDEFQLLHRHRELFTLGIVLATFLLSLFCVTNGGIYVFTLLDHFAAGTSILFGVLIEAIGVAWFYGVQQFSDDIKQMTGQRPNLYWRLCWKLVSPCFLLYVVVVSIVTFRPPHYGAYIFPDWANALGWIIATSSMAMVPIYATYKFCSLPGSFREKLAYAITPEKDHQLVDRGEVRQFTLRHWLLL
Regarding `CN1[C@@H]2CC[C@H]1C[C@H](OC(=O)c1ccccc1)C2`, the concentration for half-maximal inhibition (IC50) worked out at 5.18 µM. Consider `CN1C2CC[C@@H]1C[C@H](OC(=O)c1ccccc1)C2C(=O)OCCc1ccccc1` (stereo partly drawn), for which the 50% inhibitory concentration (IC50) was determined as 0.248 µM. This IC50 is about 21-fold lower than that of the compound before.

The compound `CN1C2CC[C@@H]1C[C@H](OC(=O)c1ccccc1)C2C(=O)OCCCc1ccccc1` (stereo partly drawn) came in with a half-maximal inhibitory concentration (IC50) of 0.139 µM. In turn, `CCCOC(=O)C1C2CC[C@H](C[C@@H]1OC(=O)c1ccccc1)N2C` (stereo partly drawn) came in with an IC50 of 0.191 µM. Compound `CN1C2CC[C@@H]1C[C@H](OC(=O)c1ccccc1)C2C(=O)OCc1ccccc1` (stereo partly drawn) showed an IC50 of 0.257 µM. The compound `CCOC(=O)C1C2CC[C@H](C[C@@H]1OC(=O)c1ccccc1)N2C` (stereo partly drawn) returned a half-maximal inhibitory concentration (IC50) of 0.13 µM.

Consider `CN1C2CC[C@@H]1C[C@H](OC(=O)c1ccccc1)C2CO` (stereo partly drawn), for which the half-maximal inhibitory concentration (IC50) was 0.561 µM. To `CN1C2CC[C@@H]1C[C@H](OC(=O)c1ccccc1)C2C(=O)Oc1ccccc1` (stereo partly drawn) belongs 0.112 µM. For the compound `CN1C2CC[C@@H]1C[C@H](OC(=O)c1ccccc1)C2C(=O)OCCc1ccc(N)cc1` (stereo partly drawn), the IC50 came to 0.072 µM. In turn, `CCOC(=O)CCC(=O)Nc1ccc(CCOC(=O)C2C3CC[C@H](C[C@@H]2OC(=O)c2ccccc2)N3C)cc1` (stereo partly drawn) gave a half-inhibitory concentration (IC50) of 0.086 µM. In turn, `CN1C2CC[C@@H]1C[C@H](OC(=O)c1ccccc1)C2C(=O)OCCc1ccc([N+](=O)[O-])cc1` (stereo partly drawn) showed an IC50 of 0.601 µM.

Consider `CN1C2CC[C@@H]1C[C@H](OC(=O)c1ccccc1)C2C(=O)OCCc1ccc(Cl)cc1` (stereo partly drawn), for which the 50% inhibitory concentration (IC50) is 0.271 µM. To `CC(=O)OCC1C2CC[C@H](C[C@@H]1OC(=O)c1ccccc1)N2C` (stereo partly drawn) belongs 0.272 µM; to `CN1C2CC[C@@H]1C[C@H](OC(=O)c1ccccc1)C2C(=O)OCCc1ccc(N=C=S)cc1` (stereo partly drawn), 0.196 µM; to `CN1C2CC[C@@H]1C[C@H](OC(=O)c1ccccc1)C2C(=O)OCCc1ccc(NC(=O)CBr)cc1` (stereo partly drawn), 0.061 µM. Turning to `CNC(=O)C1C2CC[C@H](C[C@@H]1OC(=O)c1ccccc1)N2C` (stereo partly drawn), the 50% inhibitory concentration (IC50) is 3.18 µM. Against the preceding compound, the IC50 is about 52-fold higher. `CN1C2CC[C@@H]1C[C@H](OC(=O)c1ccccc1)C2C(=O)OCCc1ccc(N=[N+]=[N-])cc1` (stereo partly drawn) showed a 50% inhibitory concentration (IC50) of 0.227 µM.

As to `CN1C2CC[C@@H]1C[C@H](OC(=O)c1ccccc1)C2C(=O)OC/C=C/c1ccccc1` (stereo partly drawn), the IC50 was 0.371 µM.
